For data set [1], the target named is T1, Neutrophil elastase (Homo sapiens, UniProt P08246).
T1 sequence (P08246 whole entry): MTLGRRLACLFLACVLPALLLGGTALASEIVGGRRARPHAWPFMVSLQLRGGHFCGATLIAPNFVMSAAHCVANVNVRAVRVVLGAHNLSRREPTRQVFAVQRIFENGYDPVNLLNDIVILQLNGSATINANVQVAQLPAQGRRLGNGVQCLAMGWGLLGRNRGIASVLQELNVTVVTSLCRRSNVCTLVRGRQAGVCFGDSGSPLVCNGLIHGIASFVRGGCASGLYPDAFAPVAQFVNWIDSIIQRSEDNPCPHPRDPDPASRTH
In words: Inhibition of human neutrophil elastase using N-methylsuccinyl-Ala-Ala-Pro-Val-7-amino-4-methylcoumarin as substrate measured every 30 seconds for 10 mins by fluorescence microplate reader analysis.

Data set [2] concerns the target T2, Neutrophil elastase (Homo sapiens) (UniProt P08246).
T2 sequence (whole entry): T1 sequence (P08246 whole entry)
Briefly: Inhibition of human neutrophil elastase using N-methylsuccinyl-Ala-Ala-Pro-Val-7-amino-4-methylcoumarin as substrate at 50 uM measured every 30 seconds for 10 mins by fluorescence microplate reader analysis.

In data set [3] the target is T3, Plasma kallikrein (Homo sapiens, UniProt P03952). Briefly: Inhibition of human plasma kallikrein using benzyloxycarbonyl-Phe-Arg-7-amino-4-methylcoumarin as substrate at 50 uM by fluorescence microplate reader analysis.
Data set [4] addresses T4, Urokinase-type plasminogen activator (Homo sapiens, UniProt P00749). In words: Inhibition of human urokinase using benzyloxycarbonyl-Gly-Gly-Arg-7-amino-4-methylcoumarin as substrate by fluorescence microplate reader analysis.
Data set [5] has as its target Chymotrypsinogen B (Homo sapiens, UniProt P17538). In words: Inhibition of human pancreatic chymotrypsin using Suc-Ala-Ala-Pro-7-amino-4-methylcoumarin as substrate by fluorescence microplate reader analysis.
The target in data set [6] is Prothrombin (Homo sapiens, UniProt P00734). In words: Inhibition of human plasma thrombin using benzonyl-Phe-Val-Arg-7-amino-4-methylcoumarin as substrate by fluorescence microplate reader analysis.
In data set [7] the target is T2, Neutrophil elastase (Homo sapiens). Briefly: Inhibition of human neutrophil elastase using N-methylsuccinyl-Ala-Ala-Pro-Val-7-amino-4-methylcoumarin as substrate at 5 uM after 4 hrs by fluorescence microplate reader analysis.
Data set [8] in a line: Half life in phosphate buffer at pH 7.3. It counts as physicochemical.
The target in data set [9] is Cathepsin D (Homo sapiens) (UniProt P07339). In words: Inhibition of human spleen cathepsin D using MOCAc-Gly-Lys-Pro-Ile-Leu-Phe-Phe-Arg-Leu-Lys (Dnp)-D-Arg-NH2 as substrate at 50 uM by fluorescence microplate reader analysis. The method in brief:
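Cathepsin D from human spleen, 0.1 U/mL, in 0.1 M sodium acetate pH 5.0 with 5 μM MOCAc peptide substrate, 25 °C. Highest compound concentration tested 50 μM.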

In data set [10] the target is T2, Neutrophil elastase (Homo sapiens). In words: Reversible inhibition of human neutrophil elastase using N-methylsuccinyl-Ala-Ala-Pro-Val-7-amino-4-methylcoumarin as substrate at 5 uM after 1 to 2 hrs by fluorescence microplate reader analysis.
The target of data set [11] is T3, Plasma kallikrein. In words: Inhibition of human plasma kallikrein using benzyloxycarbonyl-Phe-Arg-7-amino-4-methylcoumarin as substrate by fluorescence microplate reader analysis.
In data set [12] the target is T4, Urokinase-type plasminogen activator. Briefly: Inhibition of human urokinase using benzyloxycarbonyl-Gly-Gly-Arg-7-amino-4-methylcoumarin as substrate at 50 uM by fluorescence microplate reader analysis.
Data set [13] addresses T2, Neutrophil elastase (Homo sapiens). In words: Competitive inhibition of human neutrophil elastase using N-methylsuccinyl-Ala-Ala-Pro-Val-7-amino-4-methylcoumarin as substrate by Lineweaver-Burk plot analysis.
Data set [14] has the same target. In words: Inhibition of human neutrophil elastase using N-methylsuccinyl-Ala-Ala-Pro-Val-7-amino-4-methylcoumarin as substrate at 5 uM after 5 hrs by fluorescence microplate reader analysis.

By IC50 is commonly meant the midpoint of a concentration-inhibition curve.

Each structure is given as a SMILES string. Calls of active or inactive are those of the source. No cut-off for these calls is given here.

Sequence of Cathepsin D (Homo sapiens) (P07339 65-162 limits assumed): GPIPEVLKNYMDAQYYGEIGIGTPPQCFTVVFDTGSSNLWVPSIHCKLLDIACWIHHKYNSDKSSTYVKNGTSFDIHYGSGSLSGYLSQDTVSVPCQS
Sequence of Cathepsin D (Homo sapiens) (P07339 169-412 limits assumed): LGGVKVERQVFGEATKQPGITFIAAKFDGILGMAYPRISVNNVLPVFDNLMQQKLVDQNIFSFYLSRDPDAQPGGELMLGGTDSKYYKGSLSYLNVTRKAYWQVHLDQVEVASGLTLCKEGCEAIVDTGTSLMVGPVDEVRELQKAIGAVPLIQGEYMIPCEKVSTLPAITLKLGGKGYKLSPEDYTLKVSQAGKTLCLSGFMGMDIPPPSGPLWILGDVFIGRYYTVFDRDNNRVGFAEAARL
T3 sequence (P03952 20-390 limits assumed): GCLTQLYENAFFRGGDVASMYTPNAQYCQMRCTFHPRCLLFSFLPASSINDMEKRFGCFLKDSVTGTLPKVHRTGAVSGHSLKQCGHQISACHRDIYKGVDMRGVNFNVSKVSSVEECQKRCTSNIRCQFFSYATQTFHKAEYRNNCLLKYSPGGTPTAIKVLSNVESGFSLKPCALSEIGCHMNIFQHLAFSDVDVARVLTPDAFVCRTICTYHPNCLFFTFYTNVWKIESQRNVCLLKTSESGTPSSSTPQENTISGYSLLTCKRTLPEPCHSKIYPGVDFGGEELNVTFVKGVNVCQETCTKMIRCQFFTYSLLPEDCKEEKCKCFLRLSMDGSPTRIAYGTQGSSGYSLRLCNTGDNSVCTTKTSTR
T3 sequence (P03952 391-638 limits assumed): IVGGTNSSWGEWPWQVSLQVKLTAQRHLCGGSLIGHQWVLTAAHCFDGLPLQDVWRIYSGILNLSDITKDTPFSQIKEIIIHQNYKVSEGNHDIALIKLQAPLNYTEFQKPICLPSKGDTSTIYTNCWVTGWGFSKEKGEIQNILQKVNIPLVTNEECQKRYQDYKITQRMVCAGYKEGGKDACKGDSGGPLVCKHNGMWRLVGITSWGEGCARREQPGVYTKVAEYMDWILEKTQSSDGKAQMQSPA
Sequence of Chymotrypsinogen B (P17538 34-164 limits assumed, other chains not shown): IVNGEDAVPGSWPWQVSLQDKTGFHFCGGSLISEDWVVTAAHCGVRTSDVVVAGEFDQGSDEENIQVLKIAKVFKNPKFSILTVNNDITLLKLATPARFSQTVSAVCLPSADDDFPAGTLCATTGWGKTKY
Sequence of Chymotrypsinogen B (P17538 167-263 limits assumed, other chains not shown): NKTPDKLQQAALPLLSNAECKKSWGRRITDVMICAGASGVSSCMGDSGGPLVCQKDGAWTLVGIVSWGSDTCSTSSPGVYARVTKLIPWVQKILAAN

As to `CCOC(=O)c1nn(C(=O)c2ccccc2)c2ccc(OC)cc12`, inhibition in data set [1] was half-maximal at 80 nM (IC50).

Consider `COC(=O)c1nn(C(=O)c2cccc(C)c2)c2c([N+](=O)[O-])cccc12`, for which the inhibition entry in data set [2] is “inactive”.

Consider `CCOC(=O)c1nn(C(=O)c2cccc(C)c2)c2ccc(NC(=O)CC)cc12`, for which the inhibition result in data set [3] was “inactive”. Further, the IC50 in data set [4] worked out at 14800 nM; in data set [5], 140 nM; in data set [6], 39 nM.

For the compound `CCOC(=O)c1nn(C(=O)c2cccc(C)c2)c2ccc(N(C)C)cc12`, the IC50 in [1] was 140 nM.

For the compound `CCOC(=O)c1nn(C(=O)c2cccc(C)c2)c2ccc(NC(C)=O)cc12`, the inhibition entry in data set [3] and in data set [9] was “inactive” each time. In data set [7], the inhibition result is “Active”. In data set [8], the t1/2 was 78.8 min. In addition, the IC50 in [4] was 13700 nM; in data set [1] it was 30 nM; in data set [6], 310 nM.

As for `CCOC(=O)c1nn(C(=O)c2ccsc2)c2ccc(Br)cc12`, the IC50 in [1] is 260 nM.

For the compound `COC(=O)c1nn(C(=O)c2cccc(C)c2)c2ccc([N+](=O)[O-])cc12`, the inhibition entry in data set [3] and in data set [9] was “inactive” in each case. The inhibition result in data set [7] is “Active”. In data set [8], this compound yielded a t1/2 of 47.8 min. Also, the IC50 in data set [4] was 440 nM; in data set [6], 1100 nM.

`N#Cc1nn(C(=O)c2ccccc2)c2ccccc12` gave an IC50 in data set [1] of 40 nM.

For `CCOC(=O)c1nn(C(=O)c2ccsc2)c2ccc([N+](=O)[O-])cc12`, the inhibition result in data set [3] and in [9] was “inactive” throughout. In addition, the inhibition entry in data set [10] was “Active”. The t1/2 in data set [8] is given as 32.8 min. The IC50 in [4] was 25300 nM; in data set [1] it was 30 nM; in data set [5] it was 46 nM; in [6], 370 nM.

On to `CCOC(=O)c1nn(C(=O)c2cccc(OC)c2)c2ccc([N+](=O)[O-])cc12`, for which the inhibition entry in data set [3] is “inactive”. Moreover, the IC50 in [4] was 480 nM; in data set [5], 21 nM; in data set [6], 82 nM.

Consider `COC(=O)c1nn(C(=O)c2ccccc2)c2ccc([N+](=O)[O-])cc12`, for which the inhibition result in data set [10] is “Active”. The compound further showed a t1/2 in data set [8] of 37.9 min. Besides, the inhibition entry in data set [9] is “inactive”. Besides, the IC50 in data set [4] turned out to be 620 nM; in data set [11], 11200 nM; in [1] it was 30 nM; in [5], 31 nM; in data set [6], 830 nM.

For the compound `CCOC(=O)c1nn(C(=O)c2cccc(C)c2)c2ccc(NC(=O)C3CC3)cc12`, the inhibition entry in data set [12], in data set [3] and in data set [9] was “inactive” in each case. Besides, the inhibition entry in data set [13] and in [14] was “Active” each time. The t1/2 in data set [8] was determined as 51.7 min. In addition, the IC50 in data set [1] was determined as 12 nM; in data set [5] it was 370 nM; in data set [6], 160 nM.

For the compound `CCOC(=O)c1nn(C(=O)c2cccc(C)c2)c2ccc([N+](=O)[O-])cc12`, in data set [3], the inhibition result was “inactive”. The results for the IC50 in [4], in data set [5] and in [6] were 1500 nM, 40 nM and 480 nM, respectively.

In [1], `CCOC(=O)c1nn(C(=O)c2ccccc2)c2ccc([N+](=O)[O-])cc12` came in with an IC50 of 20 nM.

As to `CCOC(=O)c1nn(C(=O)c2cccc(C)c2)c2ccc(OC(F)(F)F)cc12`, in data set [1], the IC50 turned out to be 110 nM.

Compound `CCCC(=O)Nc1ccc2c(c1)c(C(=O)OCC)nn2C(=O)c1cccc(C)c1` showed an IC50 in [1] of 50 nM.

The compound `COC(=O)c1nn(C(=O)c2ccsc2)c2ccc([N+](=O)[O-])cc12` gave an IC50 in data set [1] of 50 nM.

As to `COC(=O)c1nn(C(=O)c2cccc(OC)c2)c2ccc(Br)cc12`, the inhibition result in [3] was “inactive”.

As to `CCOC(=O)c1nn(C(=O)c2cccc(C)c2)c2ccc(OC)cc12`, the IC50 in [1] came out at 140 nM.

Regarding `Cc1cccc(C(=O)n2nc(C#N)c3ccccc32)c1`, in data set [3], the inhibition result was “inactive”. Also, the results for the IC50 in data set [4], in [5] and in data set [6] were 6600 nM, 66 nM and 1900 nM, respectively.

On to `COC(=O)c1nn(C(=O)c2cccc(C)c2)c2ccc(Br)cc12`, for which the inhibition entry in data set [3] is “inactive”. For the same compound, the IC50 in data set [1] worked out at 80 nM.

In [1], `COC(=O)c1nn(C(=O)c2ccsc2)c2ccc(Br)cc12` returned an IC50 of 160 nM.

For the compound `COC(=O)c1nn(C(=O)c2cccc(C)c2)c2cc([N+](=O)[O-])ccc12`, the inhibition result in data set [3] and in [9] was “inactive” in each case. This compound came in with a t1/2 in [8] of 41.5 min. Further, the IC50 in data set [4] was found to be 310 nM; in data set [1] it was 20 nM; in data set [5], 38 nM; in data set [6], 640 nM.

For the origin of these results see ChEMBL document CHEMBL2406965, “Optimization of N-benzoylindazole derivatives as inhibitors of human neutrophil elastase” (J Med Chem, 2013).
